These results are taken from ChEMBL document CHEMBL4513216, “Probing the Open Global Health Chemical Diversity Library for Multistage-Active Starting Points for Next-Generation Antimalarials” (ACS Infect Dis, 2020).

The data set is described as follows: Toxicity liver stage against HepG2, at 10uM. The class given is cell-based. The arrangement: test concentration 10 uM, cell line HepG2-A16-CD81EGFP. To be noted: human, HepG2-A16-CD81EGFP cells; read-out: INHIBITION
In short, it runs like this:
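Uninfected HepG2-A16-CD81EGFP cells, 3 × 10^3 per well, 1536-well, plated on prespotted compound at 10 μM final, parasite-free screening media added to match infected plates; puromycin 10 μM positive, DMSO 0.5% negative; run in parallel with 48 h PbLuc assay at 37 °C, 5% CO2; viability by CellTiter-Glo luminescence, normalized to controls.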

For `Cc1nnc2n1CCN(CCC(=O)Nc1sccc1C#N)C2`, the cytotoxicity at 10 µM was -2.28%.
As for `CCOC(=O)C1CCN(C(=O)Cc2c(C)nc(C)[nH]c2=O)CC1`, the cytotoxicity at 10 µM stood at 16.6%.
With `Cc1ccc(CN2CCOC3(CCCN(C(=O)c4ccco4)C3)C2)s1` (stereo unspecified) the figure was -10.3%; with `Cc1nn(C)c(C)c1C1CCCN1Cc1nc(-c2ccco2)no1` (stereo unspecified), -3.17%.
`CCC(=O)NCC(=O)NCC1(O)CCC(C(C)(C)C)CC1` (stereo unspecified): the cytotoxicity at 10 µM is 6.93%.
`CCc1nnc2n1CCN(C(=O)c1cc(C)n(-c3ccccc3)c1C)C2`: the cytotoxicity at 10 µM was -8.7%.
`CCc1noc(CNc2nc(-c3cccnc3)nc3c2CCNCC3)n1`: the cytotoxicity at 10 µM is 0.562%.
With `Cc1nn(Cc2ccc(F)cc2)c2[nH]nc(N)c12` the figure was 1.11%.
For the molecule `N#Cc1cccc(OCCN2CCCC(c3noc(C4CC4)n3)C2)c1` (stereo unspecified), the cytotoxicity at 10 µM was -0.276%.
With `CC1C(=O)NCCN1CCOc1ccc(C#N)cc1` (stereo unspecified) the figure was 2.29%.
With `Cc1cccc(OC2CCN(c3nc(N)nc4[nH]cnc34)CC2)c1` the figure was 35.4%.
With `CCN(CC(=O)Nc1cc(Cl)ccc1C)C(=O)c1ccncc1` the figure was -1.73%; with `Cc1ccc2c(c1)CN(C(=O)c1ccncc1)C(CN(C)C)CO2` (stereo unspecified), -13.5%; with `O=C(NS(=O)(=O)c1cnn(-c2ccccc2F)c1)c1ccoc1`, -5.2%.
For `Cc1ccc(CNC(=O)c2ccc(F)cc2)o1`, the cytotoxicity at 10 µM was -3.35%.
`CC(NC(=O)c1cc(=O)n(C)c(=O)n1C)c1ccccc1-n1cccn1` (stereo unspecified): the cytotoxicity at 10 µM was -9.47%.
With `CC1CCN(C(=O)[C@H]2C[C@@H]3CCN(CC4CCOCC4)C[C@@H]3O2)CC1`, the cytotoxicity at 10 µM was 9.85%.
With `COc1ccc(C2CCCCCN2S(C)(=O)=O)cc1` (stereo unspecified) the figure was 3.86%.
Regarding `CSCC[C@@H](CO)NC(=O)c1sc(-c2ccc(Cl)cc2)nc1C`, the cytotoxicity at 10 µM is 6.45%.
As for `CN(C(=O)Cc1coc(-c2ccccc2)n1)C1(C#N)CCC1`, the cytotoxicity at 10 µM stood at 6.41%.
With `O=C(C1CCOCC1)N1CCc2onc(COc3cccnc3)c2C1` the figure was -69.6%; with `Cc1nc[nH]c1CN1CCCC12CCN(c1ccccn1)CC2`, 4.55%; with `CC(C)Cn1c(=O)n(CCCn2cccn2)c2cc(C(=O)O)cnc21`, 1.18%.
With `CCn1ncnc1C(C)Nc1cc(C)c2ccc(SC)cc2n1` (stereo unspecified) the figure was -0.995%; with `Cc1cccc2c1ccn2CCC(=O)Nc1c2c(nn1C)CSC2`, 3.03%.
For the molecule `COc1ccccc1S(=O)(=O)Nc1ccc2c(C(=O)O)c[nH]c2c1`, the cytotoxicity at 10 µM was -11.1%.
With `CN(Cc1cccc2cnccc12)C(=O)CCc1n[nH]c2c1CCCC2` the figure was -7.27%; with `O=C(Cc1cccc(F)c1)N1CCc2ncnc(NC3CC3)c2CC1`, -98.5%; with `Cc1cccnc1CN1CCN(Cc2ccc(-c3cc[nH]n3)o2)CC1`, -3.57%.
With `COc1ccc(-c2cc3nn(CC(=O)NC(C)C)c(=O)n3c(C)n2)cc1` the figure was 1.81%; with `CC(C)(CNC1CCCN(Cc2ccccc2F)C1)CN1CCOCC1` (stereo unspecified), 6.21%; with `COCc1nc(N(C)CCSc2ccccc2)c2cnn(C)c2n1`, 1.98%.
Regarding `CC(C)c1nnc(CN2CCc3ccc(S(N)(=O)=O)cc32)o1`, the cytotoxicity at 10 µM was found to be 3.2%.
With `Cc1ccc(C(=O)NC(CN2CCCC2=O)c2ccccc2)cn1` (stereo unspecified), the cytotoxicity at 10 µM is -4.6%.
With `COc1cc(C(=O)N2CCC(c3n[nH]c(C)n3)CC2)cc(OC)c1C` the figure was -10.9%.
With `COCC(=O)N1CCC(Cc2nccnc2-c2c(C)n[nH]c2C)C1` (stereo unspecified) the figure was -11.7%; with `COCCN1CCC(c2nc3c([nH]2)CC(C)(C)CNC3=O)C1` (stereo unspecified), -2.18%.
With `CCCc1noc(C2CC(=O)N(CCN(C)C)C2)n1` (stereo unspecified) the figure was 5.48%; with `Cc1ccc(-c2cn(C3CCN(C(=O)[C@H]4CCCO4)CC3)nn2)cc1`, -8.93%.
For the molecule `Cc1cccc(C(=O)N2CCCC(Cc3cncc4ccccc34)C2)n1` (stereo unspecified), the cytotoxicity at 10 µM is -19%.
With `N#CC1COCCN1S(=O)(=O)c1ccc(F)c(Br)c1` (stereo unspecified) the figure was 4.43%; with `O=C(NC1CC1)C1CCN(c2cccc(C(F)(F)F)n2)CC1`, 5.17%; with `CN(C)c1nc2n(c(=O)n1)CCN2C(=O)Nc1ccc(Cl)cc1`, 6.36%.
As for `OC[C@H]1CN2CCN(c3ccccn3)C[C@@H]2[C@@H]1c1ccccc1`, the cytotoxicity at 10 µM was -0.0603%.
With `CC(C)C(=O)N1CCC2(CCN2CC2CC2)C1` (stereo unspecified) the figure was 8.98%; with `FC(F)C(F)(F)COCc1ncnn1-c1ccc2c(c1)OCO2`, -2.82%; with `O=C(NCc1csc(Br)c1)Nc1cn[nH]c1`, 2.1%.
With `O=C(CCN1CCCCC1)Nc1c2c(cc3c1CCC3)CCC2`, the cytotoxicity at 10 µM was 4.29%.
With `Cc1oc(-c2ccsc2)nc1CNCCn1cccn1` the figure was -3.36%; with `O=C(NCc1ccc(-n2cncn2)nc1)c1cc(Cl)c2c(c1)OCCO2`, -16.5%.
With `Cc1cnn(CC(C)NCc2cc(=O)n3cc(C)ccc3n2)c1` (stereo unspecified) the figure was 3.89%; with `Cn1cncc1CN1C[C@@H]2OCCN(c3ncccn3)[C@@H]2C1`, -67%.
With `OCCN1CCCC(c2nccnc2Oc2ccc(F)cc2)C1` (stereo unspecified) the figure was 25.6%; with `C1CCC(NCCN2CCOCC2)C1`, -145%.
On to `Cc1ccccc1OC1CCN(CC(=O)Nc2cn(C)nc2C)CC1`, for which the cytotoxicity at 10 µM was -0.0825%.
With `CN(Cc1cccnc1)Cc1cncc2c1CCN(Cc1ccoc1)C2` the figure was -100%; with `CC(C)c1cc(C(=O)N(Cc2ccncc2)CC2CCCO2)no1` (stereo unspecified), 15.6%; with `CCN1CCOCC2(CCCN(C(=O)c3cccc(O)c3)C2)C1` (stereo unspecified), 0.14%.
On to `O=C(Nc1ccccc1)N1CCn2c(nnc2C2CCCN2)C1` (stereo unspecified), for which the cytotoxicity at 10 µM was found to be 2.91%.
With `COc1ccc(S(=O)(=O)NC(=O)c2cscn2)cc1C` the figure was 6.84%; with `CCc1[nH]ncc1C(=O)N1CCCC(n2ccnc2C)C1` (stereo unspecified), -10.5%.
With `Cc1cnc(C(=O)N2CCCC(n3ccnc3C)C2)cn1` (stereo unspecified) the figure was -10.8%; with `CNC(=O)c1ccc(-c2ccc(CNS(=O)(=O)N(C)C)cc2)nc1C`, -2.05%; with `CCN1CCCc2cc(CN3CCc4nc(C)[nH]c(=O)c4C3)ccc21`, 0.13%.
With `Cc1ccc(NC2CCN(C(=O)c3ccc(F)cc3Cl)CC2)nn1` the figure was -14.1%; with `CO[C@@H]1CCC[C@@H](NC(=O)c2cccc(F)c2)[C@H]1O`, 1.65%.
As to `COCCN1CCCC12CCN(Cc1cncn1C)CC2`, the cytotoxicity at 10 µM was found to be 8.52%.
Regarding `c1cnnc(N2CCCC(NCc3cccc4c3OCCO4)C2)c1` (stereo unspecified), the cytotoxicity at 10 µM was -7.99%.
Take `c1csc(CN2CC3(CCN(Cc4ccsc4)C3)C2)n1`: the cytotoxicity at 10 µM was -2.65%.
Turning to `CN1CCC(NC(=O)Nc2ccc(F)c(-n3cccc3)c2)C1=O` (stereo unspecified), the cytotoxicity at 10 µM was -135%.
With `CCS(=O)(=O)NCCNC(C)(C)c1nc(C)cs1` the figure was -0.396%.
With `CCC(=O)N1CCc2[nH]cnc2C12CCN(C(=O)CCS(C)(=O)=O)CC2` the figure was -14.4%; with `Cc1cc(C)n(CC2CCCCN2CCc2ccncc2)n1` (stereo unspecified), -7.07%; with `Cc1cccnc1CN1CCCCC1c1ccn2ccnc2n1` (stereo unspecified), 0.498%.
With `Cc1cc2c(cc1CNC(Cc1cccs1)c1nccs1)OCO2` (stereo unspecified) the figure was 6.76%; with `O=C(Cc1ccc2c(c1)CCC2)N1CCN(c2cnccn2)CC1`, -2.18%; with `CNS(=O)(=O)c1ccc(C(=O)NCc2ccnc(OC)c2)cc1`, 2.86%.
With `Cn1cc(C2COC3(CCN(C(=O)Cc4ccccc4)CC3)C2)cn1` (stereo unspecified), the cytotoxicity at 10 µM was -108%.
For `CCN(C)c1ncnc2c1CCN(C(=O)N1CCOCC1)CC2`, the cytotoxicity at 10 µM came out at 0.223%.
Take `Cc1c(-c2ccccc2)ncn1CCCNc1cccnc1`: the cytotoxicity at 10 µM was 2.06%.
Regarding `CCNc1cc2c(nn1)CCN(C(=O)c1cc3ccccc3[nH]c1=O)C2`, the cytotoxicity at 10 µM was -1.41%.
With `CC(C)N1CCOCC2(CN(Cc3ccco3)CCO2)C1` (stereo unspecified) the figure was -7.53%; with `CS(=O)(=O)CC(=O)N1C[C@H]2CCC[C@@]2(COc2ccccn2)C1`, -99.2%.
With `Cn1c(CC2CCS(=O)(=O)C2)nnc1SCCOc1cccc(Cl)c1` (stereo unspecified) the figure was 14.4%.
With `CN(Cc1cccc(O)c1)CC1CCCN(CCc2ccc(Cl)cc2)C1` (stereo unspecified) the figure was 6.22%; with `Cc1nc2cc(O)nn2c(C)c1CCC(=O)N(C)Cc1ccccc1`, -141%; with `O=C(NCC1(N2CCOCC2)CCSC1)Nc1cn[nH]c1` (stereo unspecified), 9.37%.
For the molecule `O=C(NC1CC1)c1ccnc(N2CCOC(c3ccc(Cl)cc3)C2)c1` (stereo unspecified), the cytotoxicity at 10 µM worked out at 4.44%.
With `CCCN(C)C(=O)Nc1ccc(C(=O)NCCC(=O)OC)cc1` the figure was 6.62%; with `O=C(Cc1ccccc1)N1CCC2(CC1)COCCN2CC1CC1`, -78.5%.
With `CCc1ccc(CN2CCC3(CCCN(C(=O)c4cnccn4)C3)C2)o1` (stereo unspecified) the figure was -127%.
With `CCc1nc(C2CCCN(C(=O)c3cccnc3O)C2)no1` (stereo unspecified) the figure was -3.54%.
Consider `Cc1noc(C)c1CN1C[C@@H]2CCCO[C@@H]2[C@H](NS(C)(=O)=O)C1`, for which the cytotoxicity at 10 µM turned out to be 12.2%.
Regarding `O=C(NCc1ccco1)[C@@]12CCO[C@@H]1CCN(Cc1nccs1)C2`, the cytotoxicity at 10 µM was found to be 14.6%.
With `N#Cc1cccc(S(=O)(=O)CCN2CCOC2=O)c1`, the cytotoxicity at 10 µM was -2.32%.
With `N#CCc1ccc(OCC(=O)NS(=O)(=O)c2cccs2)cc1` the figure was 13.6%.
